We go through 13 compounds from ChEMBL document CHEMBL3124823, “1,2,3-Triazole-containing derivatives of rupestonic acid: click-chemical synthesis and antiviral activities against influenza viruses” (Eur J Med Chem, 2014).

Converted amounts (≈) assume the structure as drawn. Where only a bound is given, the exact number is not on record here.

The test system of series [1] is Influenza B virus. Kind of series: Antiviral activity against Influenza B virus jifang/13/97 infected in MDCK cells assessed as inhibition of virus-induced cytopathicity after 40 hrs. The series is classed as functional, organism-based. The note with it: jifang/13/97, MDCK. Summed up: (§1)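 CPE reduction in MDCK cells: cells grown 24 h at 37 °C, 5% CO2, then infected and held 2 h at 37 °C before the inoculum was removed. Threefold serial drug dilutions (8 levels from 20 mg/mL DMSO stocks) were added and incubated 40 h at 37 °C. CPE inhibition was scored against cell and virus controls to give IC50. Ribavirin and oseltamivir were the controls.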
Background: Damage to the host cells serves as the signal in cytopathic effect assays.

The test system of series [2] is Influenza A virus. Kind of series: Antiviral activity against Influenza A virus A/hanfang/359/95(H3N2) infected in MDCK cells assessed as inhibition of virus-induced cytopathicity after 40 hrs. It is filed as functional, organism-based. In outline:
as §1

Series [3] has as its system Influenza A virus. Briefly: Antiviral activity against Influenza A virus (A/FM/1/1947(H1N1)) infected in MDCK cells assessed as inhibition of virus-induced cytopathicity after 40 hrs. The series is classed as functional, organism-based. The note with it: A/Fort Monmouth/1/1947(H1N1). In outline:
as §1

Series [4] in a line: Cytotoxicity against MDCK cells after 48 hrs. The series is classed as cell-based, Canis lupus familiaris. The note with it: dog, read-out: TC50. Summed up:
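MDCK cells seeded at 25000 per well and cultured 24 h at 37 °C, 5% CO2. Threefold dilutions were added to the monolayer and culture continued 48 h. Cytopathic changes were recorded by observation, and TC50 was calculated by the Reed & Muench method.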

Series [5] is described as follows: Selectivity index, ratio of TC50 for MDCK cells to IC50 for Influenza B virus jifang/13/97. The settings on record: dog, read-out: Selectivity Index. The series is classed as toxicity, cell-based. In outline: (§2)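 Selectivity index = TC50 (MDCK, 48 h visual cytotoxicity) / IC50 from the 40 h CPE-inhibition assay for the given strain.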
The nature of series [6]: Selectivity index, ratio of TC50 for MDCK cells to IC50 for Influenza A virus A/hanfang/359/95(H3N2). The settings on record: dog, read-out: Selectivity Index. It is filed as toxicity, cell-based. Summed up: as §2
The nature of series [7]: Selectivity index, ratio of TC50 for MDCK cells to IC50 for Influenza A virus (A/FM/1/1947(H1N1)). It is filed as toxicity, cell-based. The settings on record: dog, read-out: Selectivity Index. In outline:
as §2

Series [8] is described as follows: Selectivity index, ratio of TC50 for MDCK cells to IC50 for Influenza A virus (A/Tianjinjinnan/15/2009/H1N1). It is filed as toxicity, cell-based. The note with it: dog, read-out: Selectivity Index. Summed up:
as §2

Series [9] concerns Influenza B virus. Kind of series: Ratio of ribavirin IC50 to compound IC50 for Influenza B virus jifang/13/97 infected in MDCK cells. It is filed as functional.

Consider `C=C(C(=O)OCc1cn(Cc2ccc(Cl)c(Cl)c2)nn1)[C@@H]1CC[C@H](C)[C@@H]2CC(=O)C(C)=C2C1`, for which the IC50 with Influenza B virus [1], with Influenza A virus [2] and in the series with Influenza A virus [3] was more than 7.41 µg/mL each time. Further, the CC50 at 48 h in series [4] was 22.2 µg/mL (≈ 45.5 µM).
On to `C=C(C(=O)OCc1cn(Cc2ccccc2C)nn1)[C@@H]1CC[C@H](C)[C@@H]2CC(=O)C(C)=C2C1`, for which, in series [5], the selectivity ratio came to 2.55. Besides, the IC50 (usually the concentration that inhibits the measured activity by half) in the series with Influenza B virus [1] is 18.8 µg/mL (≈ 43.4 µM); with Influenza A virus [2], more than 22.2 µg/mL; with Influenza A virus [3] it was more than 22.2 µg/mL. Moreover, the CC50 at 48 h in series [4] is 46.2 µg/mL (≈ 107 µM).
For `CCOC(=O)C1=C[C@@H](OC(CC)CC)[C@H](NC(C)=O)[C@@H](N)C1` [OSELTAMIVIR], the selectivity ratio in series [6] was 1240; in series [7] it was 448. The IC50 in the series with Influenza A virus [2] was 1 µg/mL (≈ 3.2 µM); with Influenza A virus [3], 2.81 µg/mL (≈ 8.99 µM). Besides, in series [4], the CC50 at 48 h is 1260 µg/mL (≈ 4030 µM).
`C=C(C(=O)OCc1cn(Cc2cccc(C)c2)nn1)[C@@H]1CC[C@H](C)[C@@H]2CC(=O)C(C)=C2C1`: the selectivity ratio is not below 4 in series [5], 1.98 in [8] and 3.76 in series [7]. Besides, the half-maximal inhibitory concentration (IC50) in the series on Influenza B virus [1] was not below 9.54 µg/mL; in the series with Influenza A virus [2], more than 22.2 µg/mL; with Influenza A virus [3], 12.3 µg/mL (≈ 28.4 µM). The CC50 at 48 h in series [4] is 38.5 µg/mL (≈ 88.8 µM).
As to `C=C(C(=O)NCc1cn(Cc2cccc(F)c2)nn1)[C@@H]1CC[C@H](C)[C@@H]2CC(=O)C(C)=C2C1`, the “Ratio IC50” value in the series on Influenza B virus [9] is reported as more than 4. Moreover, the selectivity ratio in [5] is 14.3. Further, the IC50 was 4.71 µg/mL (≈ 10.8 µM) in the series on Influenza B virus [1], more than 22.2 µg/mL in the series on Influenza A virus [2] and more than 22.2 µg/mL in the series with Influenza A virus [3]. In addition, the CC50 at 48 h in series [4] is 66.7 µg/mL (≈ 153 µM).
Turning to `C=C(C(=O)OCc1cn(Cc2ccc(Cl)cc2)nn1)[C@@H]1CC[C@H](C)[C@@H]2CC(=O)C(C)=C2C1`, the selectivity ratio in series [5] turned out to be 5.2. The IC50 with Influenza B virus [1] is 12.8 µg/mL (≈ 28.3 µM); in the series on Influenza A virus [2] it was more than 22.2 µg/mL; in the series with Influenza A virus [3] it was more than 22.2 µg/mL. In series [4], the CC50 at 48 h was determined as 66.7 µg/mL (≈ 147 µM).
As for `C=C(C(=O)NCc1cn(C2CCCCC2)nn1)[C@@H]1CC[C@H](C)[C@@H]2CC(=O)C(C)=C2C1`, the selectivity ratio in series [5] was found to be 1.95; in series [8] it was 1.73. The IC50 in the series with Influenza B virus [1] is 19.7 µg/mL (≈ 48.1 µM); in the series on Influenza A virus [2], more than 7.41 µg/mL; in the series on Influenza A virus [3], more than 7.41 µg/mL. Moreover, the CC50 at 48 h in series [4] was 38.5 µg/mL (≈ 93.7 µM).
For the compound `C=C(C(=O)NCc1cn(Cc2cccc(C)c2)nn1)[C@@H]1CC[C@H](C)[C@@H]2CC(=O)C(C)=C2C1`, the selectivity ratio in series [5] came out at 5.7. Also, the IC50 in the series on Influenza B virus [1] was 11.8 µg/mL (≈ 27.2 µM); in the series with Influenza A virus [2], more than 22.2 µg/mL; in the series with Influenza A virus [3] it was more than 22.2 µg/mL. Besides, the CC50 at 48 h in [4] was 66.7 µg/mL (≈ 154 µM).
As for `C=C(C(=O)OCc1cn(Cc2cccc(OC)c2)nn1)[C@@H]1CC[C@H](C)[C@@H]2CC(=O)C(C)=C2C1`, the IC50 with Influenza B virus [1], in the series on Influenza A virus [2] and in the series on Influenza A virus [3] was more than 22.2 µg/mL throughout. Further, the CC50 at 48 h in [4] turned out to be 96.2 µg/mL (≈ 214 µM).
For the compound `C=C(C(=O)NCc1cn(Cc2cccc(Cl)c2)nn1)[C@@H]1CC[C@H](C)[C@@H]2CC(=O)C(C)=C2C1`, the “Ratio IC50” value in the series with Influenza B virus [9] is reported as more than 4. For the same compound, the selectivity ratio in series [5] was 3.9. Moreover, the IC50 in the series on Influenza B virus [1] was 7.41 µg/mL (≈ 16.4 µM); in the series with Influenza A virus [2] it was more than 7.41 µg/mL; in the series on Influenza A virus [3], more than 7.41 µg/mL. Further, in series [4], the CC50 at 48 h stood at 28.6 µg/mL (≈ 63.2 µM).
Regarding `C=C(C(=O)NCc1cn(C2C=CCCC2)nn1)[C@@H]1CC[C@H](C)[C@@H]2CC(=O)C(C)=C2C1` (stereo partly specified), the selectivity ratio in series [5] stood at 7.85; in series [8], 4.96; in series [7], 9.86. The results for the IC50 in the series with Influenza B virus [1], with Influenza A virus [2] and in the series with Influenza A virus [3] were 13.4 µg/mL (≈ 32.8 µM), more than 22.2 µg/mL and 9.75 µg/mL (≈ 23.9 µM), respectively. In addition, the CC50 at 48 h in [4] was 96.2 µg/mL (≈ 235 µM).
As to `C=C(C(=O)O)[C@@H]1CC[C@H](C)[C@@H]2CC(=O)C(C)=C2C1` [PECHUELOIC ACID], the selectivity ratio in series [5] was more than 4030; in [6], 25.8; in series [8], more than 1340; in series [7], more than 111. The IC50 in the series with Influenza B virus [1] stood at 181 µg/mL (≈ 727 µM); in the series on Influenza A virus [3], 4650 µg/mL (≈ 18700 µM). Moreover, the CC50 at 48 h in series [4] was 248 µg/mL (≈ 999 µM).
Turning to `C=C(C(=O)NCc1cn(Cc2ccccc2F)nn1)[C@@H]1CC[C@H](C)[C@@H]2CC(=O)C(C)=C2C1`, the IC50 in the series on Influenza B virus [1], in the series on Influenza A virus [2] and with Influenza A virus [3] was more than 66.7 µg/mL each time. In [4], the CC50 at 48 h came to 116 µg/mL (≈ 265 µM).
